Tests used:
Type in all cases: cell-based
[1] = molecular target: P2Y purinoceptor 12 (Homo sapiens) (UniProt Q9H244); test: Antagonist activity at P2Y12 receptor in human blood platelets assessed as inhibition of ADP-induced platelet aggregation at 0.1 uM compound preincubated with blood for 5 mins prior to ADP addition by electrode aggregometry assay
Summary of the method: (§1)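 Fresh hirudin-anticoagulated human whole blood from volunteers free of medication for seven days, tested within two hours of venepuncture. 300 μL blood mixed with 300 μL pre-warmed isotonic saline containing compound (0, 0.1, 1, 10 or 100 μM final) or vehicle (1% DMSO final). Incubated 5 min at 37 °C, then 20 μL 0.2 mM ADP added.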

[2] = molecular target: P2Y purinoceptor 12 (Homo sapiens) (UniProt Q9H244); test: Antagonist activity at P2Y12 receptor in human blood platelets assessed as inhibition of ADP-induced platelet aggregation at 1 uM compound preincubated with blood for 5 mins prior to ADP addition by electrode aggregometry assay; summary of the method: as §1
[3] = molecular target: P2Y purinoceptor 12 (Homo sapiens) (UniProt Q9H244); test: Antagonist activity at P2Y12 receptor in human blood platelets assessed as inhibition of ADP-induced platelet aggregation at 10 uM compound preincubated with blood for 5 mins prior to ADP addition by electrode aggregometry assay; details: filed as antagonist; summary of the method: as §1

Sequence of P2Y purinoceptor 12 (Homo sapiens) (Q9H244 whole entry): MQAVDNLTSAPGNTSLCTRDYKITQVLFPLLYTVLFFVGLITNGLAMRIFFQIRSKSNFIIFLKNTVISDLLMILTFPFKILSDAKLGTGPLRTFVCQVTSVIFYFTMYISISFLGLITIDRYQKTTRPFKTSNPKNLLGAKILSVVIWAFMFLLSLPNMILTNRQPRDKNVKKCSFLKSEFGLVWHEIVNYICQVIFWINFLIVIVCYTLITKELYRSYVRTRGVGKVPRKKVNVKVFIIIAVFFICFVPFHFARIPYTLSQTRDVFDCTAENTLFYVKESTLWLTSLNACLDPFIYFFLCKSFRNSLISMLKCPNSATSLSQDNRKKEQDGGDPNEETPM

inhibition [1] [%]	inhibition [2] [%]	inhibition [3] [%]	Compound
37	38.2	61.8	CCOC(=O)c1cc(NC(=O)c2cc(NC(=O)c3cc(NC(=O)c4c(-c5ccccc5)noc4C)cn3C)cn2C)cn1C
22.3	33.6	57.8	O=C(CCC(=O)Nc1ccc2[nH]c3ccccc3c(=O)c2c1)Nc1ccc2[nH]c3ccccc3c(=O)c2c1
4.75	22.8	41.1	O=C(CCCCCCCC(=O)Nc1ccc2[nH]c3ccccc3c(=O)c2c1)Nc1ccc2[nH]c3ccccc3c(=O)c2c1
